Compound activity deposited in PubChem BioAssay by Johns Hopkins Ion Channel Center.
Sampled rows, rich in hits. Any-hit rate of the full collection: about 3.1%.
KCNQ1 act: human KCNQ1 channel potentiation or activation; B-score at 10 µM; CHO-K1 KCNQ1, thallium flux FluxOR fluorescence; hits give high values; AID 2648; P51787; hit rate 0.35% among 310,000;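 active = fluorescence ratio B-score, a plate-corrected score, at least three library SD, with initial intensity B-score within 5 SD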
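Assay system: CHO-K1 cells stably expressing KCNQ1. Medium: assay buffer for compound exposure, DMSO matched across wells. Timing: 37 °C overnight plating, 90-min dark dye load, 20-min compound pretreatment. Signal: kinetic FluxOR fluorescence, 10 s baseline plus 110 s post-stimulus.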
KCNQ1 inh: inhibitors of human KCNQ1 potassium channel. CHO-K1 KCNQ1, FluxOR thallium flux fluorescence; hits give high values. B-score at 10 µM. hit rate 1.3% among 310,000. P51787;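 active = compounds whose thallium flux B-score, printed positive for inhibition, exceeds three library SD while starting fluorescence stays within three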;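 also: channel opened by potassium depolarization with thallium stimulus after 20 min compound exposure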
KCNK9 block: blocks the human KCNK9 two-pore domain potassium channel; hit rate 1.2% among 310,000; AID 488922; B-score at 10 µM; Q9NPC2; HEK293 KCNK9, FluxOR thallium flux fluorescence; hits give low values;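 active = ratio B-score over 3 SD below the library mean, with starting fluorescence within 5 SD of its mean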;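 also: negative B-score means less thallium flux so channel inhibition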
Target sequence (Q9NPC2 whole entry, looked up, the tested form may be a part): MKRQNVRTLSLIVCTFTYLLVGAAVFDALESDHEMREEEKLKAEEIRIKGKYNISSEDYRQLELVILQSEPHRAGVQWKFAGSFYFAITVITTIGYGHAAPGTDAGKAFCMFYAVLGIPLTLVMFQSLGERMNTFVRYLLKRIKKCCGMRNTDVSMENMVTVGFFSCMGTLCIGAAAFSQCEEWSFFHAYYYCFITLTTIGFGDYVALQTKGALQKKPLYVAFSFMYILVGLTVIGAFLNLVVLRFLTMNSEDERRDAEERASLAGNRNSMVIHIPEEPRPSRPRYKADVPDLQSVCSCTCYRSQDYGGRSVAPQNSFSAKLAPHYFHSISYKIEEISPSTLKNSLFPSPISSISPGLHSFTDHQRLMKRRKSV
hERG rescue: shields human hERG channel from block by proarrhythmic agents; Q12809; hit rate 0.51% among 310,000; activation (rescue from dofetilide block), less the hit threshold, % at 10 µM; CHO-hERG, FluxOR thallium flux, dofetilide IC70 present;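 active = activation above the mean of controls blocked by dofetilide plus 5 SD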;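 also: thallium influx through hERG after potassium depolarization seen as dye fluorescence rise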
KCNK3 inh: human KCNK3 channel inhibition, primary screen. O14649. CHO-KCNK3 thallium flux, FluxOR fluorescence; hits give low values. B-score at 10 µM. hit rate 0.84% among 340,000;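 active = B-score under library mean minus 4 SD, starting fluorescence ratio at most library mean plus 5 SD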;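 also: more negative B-score means stronger inhibition of thallium flux through KCNK3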
KCNK9 inh conf: confirmation of human KCNK9 potassium channel inhibitors | shares compounds with KCNK9 block | HEK293 KCNK9 cells, FluxOR thallium flux fluorescence | inhibition, % at 10 µM | hit rate 43% among 4,900 | AID 492992;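 active = thallium signal inhibited by more than 5 SD of the compound-free buffer control wells, on both duplicate plates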;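 also: 0% = assay buffer control wells without compound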
Kir21 sel: selectivity of KCNK9 modulators against mouse Kir2.1; inhibition, % at 10 µM; shares compounds with KCNK9 block; Kir2.1 cells, FluxOR thallium flux fluorescence; AID 492993; hit rate 4% among 4,900;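 active = thallium signal drop more than 5 SD beyond the mean of the no-compound control wells, seen in both duplicate plates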;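 also: signal is fluorescence rise after thallium addition divided by baseline fluorescence; plate controls were assay buffer only for no effect and full block by chlorpromazine control for full effect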
KCNK9 uninduced: non-induced cell nonspecific activity of KCNK9 modulators. shares compounds with KCNK9 block. non-induced KCNK9-HEK293, FluxOR thallium flux. inhibition, % at 10 µM. hit rate 40% among 4,900. AID 492997;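 active = thallium signal drop beyond 5 SD of the untreated control mean, on both duplicate plates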;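 also: plate controls were buffer only IC0 wells for no effect and SID17386958 at its maximal inhibitory level for full effect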
An asterisk follows results filed as active; i = inactive; / = no result shown.

SMILES	KCNQ1 act	KCNQ1 inh	KCNK9 block	hERG rescue	KCNK3 inh	KCNK9 inh conf	Kir21 sel	KCNK9 uninduced
COc1cccc(NC(=O)[C@H](C)NC(=O)N2CCn3c2nc2ccccc23)c1	i	i	i	-10	i	/	/	/
O=C(NNC(=S)Nc1ccc(Br)cc1)c1ccccc1	i	i	i	-9	i	/	/	/
CCOC(=O)COc1ccccc1C1Nc2ccccc2C(=O)N1c1cccc(Cl)c1 (stereo not given)	i	i	-14*	-1	-11*	62%*	i	34%*
Cc1cccc(C(=O)NN2C(=O)C3C(c4ccccc4)C=CC(c4ccccc4)C3C2=O)c1 (stereo not given)	i	i	-13*	1	i	41%*	i	i
O=C(NN1C(=O)C2C3C=CC(C3)C2C1=O)c1ccccc1 (stereo not given)	i	i	i	-8	i	/	/	/
CCOc1ccccc1N1CCN(C(=O)c2ccccc2)CC1	i	i	i	-23	i	/	/	/
CC1=CC2=NC(=O)/C(=C\c3cccn3CCOc3cc(C)ccc3C)C(=N)N2O1	i	i	-8.8*	-11	i	66%*	i	29%*
CCOC(=O)C1=C(C)NC(=S)NC1c1ccc(-c2cccc(Cl)c2C)o1 (stereo not given)	i	i	-8.6*	-7	i	i	i	i
COc1ccc(CCNC(=O)CO/N=C/c2cc3c(cc2Br)OCO3)cc1OC	i	i	i	-21	i	/	/	/
COc1cc(C)c(NC(=O)C(=S)NCc2ccccc2)cc1C	i	i	i	3	i	i	i	27%*
CC1CC(C)(C)CC2(C1)NC(=O)N(CC(=O)N1CCN(S(=O)(=O)c3ccc(F)c(F)c3F)CC1)C2=O (stereo not given)	/	/	/	/	i	/	/	/
CC1C(=O)N2CCCc3cc(NC(=O)C(=O)NCCc4ccccc4)cc1c32 (stereo not given)	i	i	i	-9	i	/	/	/
NS(=O)(=O)c1ccc(S(=O)(=O)c2ccccc2)nc1	i	i	i	-5	i	/	/	/
C=CCN1C(=O)C2(C(C#N)=C(N)Oc3n[nH]c(CCC)c32)c2ccccc21 (stereo not given)	i	i	i	-3	i	/	/	/
O=C(OC1CCN(c2ncc(C(F)(F)F)cc2Cl)CC1)c1ccc(Cl)cc1	i	i	i	-9	i	i	i	i
CC(C)C(=O)N1CCN(c2nc(-c3ccccc3)c3c(c2C#N)CCCC3)CC1	i	i	-8.6*	-16	i	40%*	i	i
COc1ccc(-c2nnc(NC(=O)c3cc(Cl)ccc3Cl)o2)cc1	i	i	i	-13	i	/	/	/
Cc1ccc(-c2cn(-c3ccccc3)c3[n+]2CCCS3)cc1	i	i	i	-20	i	/	/	/
CC1Cc2ccccc2N1C(=O)CNc1cccc(S(=O)(=O)N2CCCC2)c1 (stereo not given)	i	i	i	-13	i	i	i	i
Cc1cccc(CSCCNC(=O)CN2C(=O)c3ccccc3S2(=O)=O)c1	i	i	i	-5	i	/	/	/
CC(C)CNC(=O)C(=O)NCC1OCCN1S(=O)(=O)c1cccs1 (stereo not given)	i	i	i	-9	i	/	/	/
NC(=O)c1ccc(OCC(=O)N2CCNC2=O)cc1	/	/	/	/	i	/	/	/
Cc1ccc([N+](=O)[O-])cc1N=C(c1cccc(Br)c1)N1CCOCC1	i	i	-20*	-9	-12*	57%*	i	33%*
COc1cccc(Nc2nc(-c3cccc(N4C(=O)c5ccccc5C4=O)c3)cs2)c1	i	i	i	-7	i	i	i	i
